High-throughput results: PubChem BioAssay, Broad Institute
MITF TRPM1 HTS – MITF TRPM1 promoter activation in melanoma cells; SK-MEL-5 TRPM1-promoter luciferase, 24 h; % of positive control, neutral wells = 0; activation, % at 12.5 µM; 0.75% of 300,000 active; AID 588334;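 active = mean activation of at least 80% with every replicate also reaching 80%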
SR-BI uptake up – SR-BI HDL lipid transfer activation | activation, % at 12.5 µM | CHO ldlA[mSR-BI] cells, DiI-HDL uptake fluorescence, 3 h; 100 = double the neutral-control signal | 0.096% of 320,000 active | AID 504775;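 active = mean replicate activation of at least 60% and every replicate at or above 60%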
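Material – SR-BI-overexpressing, LDLR-lacking CHO cells · Medium – BSA-supplemented, HEPES-buffered Ham's F12, pH 7.4 · Doses – single concentration · Times – compound with DiI-HDL co-incubation, 3 h at 37 °C · Measured by – bottom-read fluorescence, 550/595 nm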
HSF1 activator – increases HSF-1 driven luciferase reporter signal; NIH3T3-HGL HSF-1 luciferase reporter, MG132, 8 h; 100% = twice DMSO control signal; activation, % at 9 µM; 1.7% of 300,000 active; AID 504408;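 active = mean replicate activation of at least 50% with a set share of replicates each reaching 50%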
SR-BI DiI inh – inhibitors of mouse SR-BI mediated HDL lipid uptake | Q61009 | ldlA[mSR-BI] CHO cells, DiI-HDL uptake fluorescence, 3 h | inhibition, % at 12.5 µM | 0.96% of 320,000 active;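 active = mean replicate inhibition of at least 70% and a set share of replicates each scoring 70 or more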
Target sequence (Q61009 whole entry, looked up): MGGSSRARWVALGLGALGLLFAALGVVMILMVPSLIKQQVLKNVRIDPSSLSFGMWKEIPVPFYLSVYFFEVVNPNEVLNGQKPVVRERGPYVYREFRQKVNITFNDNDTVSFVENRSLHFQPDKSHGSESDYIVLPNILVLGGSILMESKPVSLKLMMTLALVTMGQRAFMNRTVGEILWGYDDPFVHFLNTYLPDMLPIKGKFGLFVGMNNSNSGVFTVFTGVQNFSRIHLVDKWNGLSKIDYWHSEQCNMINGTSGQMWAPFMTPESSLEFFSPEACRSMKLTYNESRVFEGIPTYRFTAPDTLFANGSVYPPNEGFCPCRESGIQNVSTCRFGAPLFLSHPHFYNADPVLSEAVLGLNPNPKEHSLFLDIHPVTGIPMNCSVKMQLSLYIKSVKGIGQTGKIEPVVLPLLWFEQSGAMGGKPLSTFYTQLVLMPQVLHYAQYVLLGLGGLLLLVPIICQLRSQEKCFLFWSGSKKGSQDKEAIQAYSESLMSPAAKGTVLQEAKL
Wnt bcat act – Wnt/beta-catenin pathway activation; Wnt/beta-catenin reporter cell assay, activator, plate reader; activation, % at 9.35 µM; 1.2% of 300,000 active; AID 743398; in the data active = activation above about 30%, passing the limit was not always enough
Numbers stand for hits; n = inactive; u = inconclusive; x = no result given. Most compounds without a hit are left out; they make up all but 3.6% or so of the library.

SMILES	MITF TRPM1 HTS	SR-BI uptake up	HSF1 activator	SR-BI DiI inh	Wnt bcat act
COc1cc(/C=C(\C#N)C(=O)Nc2cccc(C(=O)O)c2)ccc1OCc1ccc(C)cc1	91	n	n	n	n
CCCNC(=O)c1cc(C2CCCCN2C(=O)OCC(C)C)on1 (configuration not stated)	x	x	x	x	n
COc1ccc(Cn2c(C3CC3)nc3ccc(NC(=O)C4CC4)cc3c2=O)cc1	118	n	70	n	n
COc1ccc(NC(=O)N2CCN(c3nc(-c4cccc(OC)c4)cs3)CC2)cc1	n	n	n	71	x
O=C1c2cccnc2C(=O)N1CNc1ccc(Cl)cc1	n	n	n	n	n
COc1cccc(NC(=O)c2ccc(NS(=O)(=O)c3cccs3)cc2)c1	n	n	x	77	n
O=C(N/N=C/c1cc([N+](=O)[O-])ccc1O)C12CC3CC(CC(C3)C1)C2	n	n	n	136	n
Cn1nc(C(=O)Nc2ccc(Br)cc2)cc1C(=O)Nc1ccc(Br)cc1	n	n	n	n	n
C[C@]12CC[C@@H]3c4ccc(O)cc4CC[C@H]3[C@@H]1CC[C@@H]2O	n	n	n	n	n
C=CCN1C(=O)C(Cc2ccc(OCC)cc2)S/C1=N\N=C\c1cccs1 (configuration not stated)	n	n	56.0	n	x
O=C(OCc1c(F)cccc1Cl)c1cc([N+](=O)[O-])ccc1N1CCOCC1	n	n	n	n	n
COc1ccc2cc(C(=O)N(C)CC(=O)Nc3ccccc3Br)ccc2c1	n	n	x	n	42
O=C(/C=C/Nc1ccc(Br)cn1)c1cccc(OC(F)F)c1	93	n	x	n	n
COc1ccccc1NC(=O)COC(=O)C1CC2C=CC1C2 (configuration not stated)	n	n	n	n	n
N#Cc1ccc(CSc2nc(N)cc(N)n2)cc1	x	n	73.9	n	n
C[C@@H]1COC(=O)[C@H](Cc2ccc(F)cc2)CC/C=C\C[C@@H](CC(=O)NCCO)C(=O)N1	n	n	x	n	n
CCOc1ccc(-c2nnn(CC(=O)Nc3cccc(OC)c3)n2)cc1OCC	n	n	n	n	33
NC(=O)c1c(NC(=O)c2ccc([N+](=O)[O-])o2)sc2c1CCCC2	n	n	116	n	n
CC(=O)Nc1ccc(N=Nc2ccc(O)cc2)cc1	n	n	57.0	n	n
COc1ccc2nc(NC(=O)c3c(C)noc3C)sc2c1	x	n	x	n	35
COc1cc(OC)cc(-c2cc3cc(F)ccc3cn2)c1	121	n	x	74	39
O=C1Nc2ccc(Br)cc2/C1=C/C(=O)c1ccccc1	x	n	x	n	n
O=C(Nc1ccccc1)Nc1cc(Cl)cc(Cl)c1	n	n	n	n	x
COCCNC(=O)c1cc(-c2ccccc2C)n(CC2CC(c3cccc([N+](=O)[O-])c3)=NO2)n1 (configuration not stated)	n	n	x	n	n
CCc1ccc(Nc2ncc3c(n2)CC(c2ccc(OC)cc2)CC3=O)cc1 (configuration not stated)	x	n	n	n	x
SMILES	MITF TRPM1 HTS	SR-BI uptake up	HSF1 activator	SR-BI DiI inh	Wnt bcat act
O=C(Cn1ncc(Cl)c(Cl)c1=O)N1CCN(S(=O)(=O)c2ccc3ccccc3c2)CC1	n	n	76	n	n
O=C(c1cnn2c(C(F)(F)F)cc(-c3ccc(Br)cc3)nc12)N1CCOCC1	n	n	n	n	x
Cc1cc(=O)oc2cc(NC(=O)C(C)Oc3ccc(F)cc3)ccc12 (configuration not stated)	n	n	n	n	n
COc1ccc2nc3cc([N+](=O)[O-])ccc3c(NNc3ccc([N+](=O)[O-])cc3)c2c1	n	n	x	121	n
CCCOC(=O)c1cc(-c2ccc(C=O)o2)ccc1Cl	n	n	n	n	n
CCCCNC(=O)c1nc(C2CCNCC2)oc1-c1ccccc1	x	x	x	x	n
Cc1cc(C)c(S(=O)(=O)Nc2cccc(/C=C/C(=O)O)c2)c(C)c1	n	n	82.6	n	n
COC(=O)[C@]12CCCCC=C1N(Cc1cccc3ccccc13)C(=O)[C@H](CC(=O)NCCCN1CCCC1=O)C2	x	x	x	x	n
CCNc1sc(C(=O)c2cccs2)c(N)c1-c1nc2ccccc2s1	n	n	n	97.5	x
CC1=N/C(=C\c2ccc([N+](=O)[O-])cc2)C(=O)N1c1ccc(C)c(Cl)c1	x	x	x	x	n
NC(=O)CCN1CCN(CCOC2Cc3cc(Cl)ccc3Sc3ccccc32)CC1 (configuration not stated)	n	n	59	n	x
CC(C)CNc1cccc2c1S(=O)(=O)N(Cc1cccc(F)c1)[C@@H](C)[C@H](c1ccccc1)O2	x	x	x	x	n
Cc1cc(=O)oc2cc(NC(=O)c3cccc(S(=O)(=O)N(C)C)c3)ccc12	139.2	x	n	x	n
Cc1cc(C)c(OCCCCn2cnc3ccccc3c2=O)c(C)c1	n	n	56	n	x
CC(=O)C[C@@H](O)CC(=O)[C@@H]1OC(=O)[C@H](C)CCCCc2ccccc21	n	n	x	n	n
COc1ccc(N=C2SC(CC(=O)Nc3ccccc3)C(=O)N2Cc2ccco2)cc1 (configuration not stated)	n	n	n	n	44
Nc1ccc(C#Cc2ccc3oc4ccccc4c(=O)c3c2)cc1	n	n	n	n	n
O=C(Oc1ccc(-c2ccccc2)cc1)N1CCOCC1	86	n	n	n	x
Cc1cc(/C=N/NC(=O)c2cccc([N+](=O)[O-])c2)c(C)n1-c1ccccc1	n	n	n	80	x
O=C(C(=O)N1CCC(CNS(=O)(=O)c2ccc(F)c(F)c2)CC1)c1cc2ccccc2o1	x	x	x	x	n
Cc1noc(C)c1S(=O)(=O)N1CCCc2nc(-c3ccccc3)ccc21	x	x	x	x	n
Cc1ccnc(NC(=O)CNC(=O)COc2ccccc2)c1	90	n	n	n	38
O=C(Cc1ccccc1)Nc1cc2c(cc1Cl)OCCCO2	94	n	n	n	n
O=C(CSc1nnnn1-c1ccc(Cl)cc1)NC(=O)Nc1ccc2c(c1)OCCO2	n	n	n	n	38
O=C(NN1C(=O)C2C(C1=O)C1C=CC2C12CC2)c1ccc(Cl)cc1 (configuration not stated)	x	n	65.3	n	n
SMILES	MITF TRPM1 HTS	SR-BI uptake up	HSF1 activator	SR-BI DiI inh	Wnt bcat act
CN(CC(=O)Nc1ccccc1Br)C(=O)c1ccc(COc2ccccc2)cc1	n	n	n	n	n
CSc1ccc(NC(=O)NN(c2ccccc2)C2CCS(=O)(=O)C2)cc1 (configuration not stated)	x	x	x	x	n
C[C@@H]1ON(C)[C@H]2C[C@H]3c4cc(Br)ccc4CCN3C[C@@H]12	x	x	x	x	n
O=C(Nc1cccc2c1CCCC2)c1cc([N+](=O)[O-])ccc1Cl	n	n	55	n	x
COC(=O)[C@@H](C)NC(=O)c1ccc2oc(CCc3ccccc3)nc2c1	x	n	n	n	38
ClC(Cl)c1nnc(-c2ccccc2)c(-c2c[nH]c3ccccc23)n1	n	n	57	n	x
CCC(=NCc1ccc(Cl)c(Cl)c1)c1nc(-c2ccco2)oc1O	n	n	72	n	n
COc1ccc(CN2C(=O)CSCC2(C)C(=O)Nc2c(C)cccc2C)cc1OC (configuration not stated)	x	x	x	x	n
O=C(Nc1nccs1)C(=O)c1c[nH]c2ccccc12	u	n	51.0	n	59.2
CCc1nc2c(OCc3ccc(F)c(F)c3)cccn2c1N(C)C(=O)c1ccncc1	x	x	x	x	n
COc1cccc(NC(=O)C(=O)NCCC2CCCCN2S(=O)(=O)c2cccs2)c1 (configuration not stated)	96	n	n	n	39
Cc1cc(=O)oc2cc(NC(=O)c3cccc(S(C)(=O)=O)c3)ccc12	92.5	n	n	n	n
CCC(c1nnnn1-c1c(C)cccc1C)N1CCN(CCN2CCOCC2)CC1 (configuration not stated)	x	x	x	x	n
